Assay [1] concerns the target Metabotropic glutamate receptor 1 (Homo sapiens) (UniProt Q13255). As to the kind of experiment: Antagonist activity against human mGluR1a assessed as effect on cAMP production in RGT cells upto 100 uM. It counts as functional, cell-based. In outline: (§1)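 Compounds were tested at concentrations up to 100 µM for agonist or antagonist effects. Assays used RGT cells, which are AV12-664 cells coexpressing GLAST and recombinant human mGlu1a, mGlu5a, mGlu4a or mGlu7a.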
For orientation: cAMP levels reflect the balance of adenylyl cyclase and phosphodiesterase activity.

For assay [2], the target named is Metabotropic glutamate receptor 7 (Homo sapiens) (UniProt Q14831). The assay is described as follows: Antagonist activity against human mGluR7a assessed as effect on cAMP production in RGT cells upto 100 uM. Format: functional, cell-based. In outline: as §1
Chain of Metabotropic glutamate receptor 7 (Homo sapiens) (Q14831 whole entry): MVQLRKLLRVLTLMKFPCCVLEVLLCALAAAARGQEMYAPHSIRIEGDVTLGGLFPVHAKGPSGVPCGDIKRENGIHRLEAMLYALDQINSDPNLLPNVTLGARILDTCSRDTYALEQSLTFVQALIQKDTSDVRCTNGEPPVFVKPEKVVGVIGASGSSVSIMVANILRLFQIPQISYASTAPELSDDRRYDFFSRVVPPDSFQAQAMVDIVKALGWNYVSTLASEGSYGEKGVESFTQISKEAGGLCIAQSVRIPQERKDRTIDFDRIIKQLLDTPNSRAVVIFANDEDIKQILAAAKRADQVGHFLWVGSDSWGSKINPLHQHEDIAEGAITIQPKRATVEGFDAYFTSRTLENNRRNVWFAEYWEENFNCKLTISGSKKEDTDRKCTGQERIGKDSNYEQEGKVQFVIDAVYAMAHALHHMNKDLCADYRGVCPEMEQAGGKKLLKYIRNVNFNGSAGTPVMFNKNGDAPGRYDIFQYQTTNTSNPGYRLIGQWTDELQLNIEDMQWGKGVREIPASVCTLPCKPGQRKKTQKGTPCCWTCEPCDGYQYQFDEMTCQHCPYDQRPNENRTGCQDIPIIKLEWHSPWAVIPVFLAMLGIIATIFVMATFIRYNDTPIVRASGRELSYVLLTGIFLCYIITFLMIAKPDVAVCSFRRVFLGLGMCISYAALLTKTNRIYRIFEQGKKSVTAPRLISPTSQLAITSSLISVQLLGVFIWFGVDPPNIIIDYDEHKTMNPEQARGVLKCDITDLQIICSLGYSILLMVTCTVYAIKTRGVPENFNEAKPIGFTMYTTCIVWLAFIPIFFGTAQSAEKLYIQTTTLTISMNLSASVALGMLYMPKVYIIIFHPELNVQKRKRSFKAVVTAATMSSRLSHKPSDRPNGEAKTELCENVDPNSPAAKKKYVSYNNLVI
The target in assay [3] is Metabotropic glutamate receptor 5 (Homo sapiens) (UniProt P41594). As to the kind of experiment: Antagonist activity against human mGluR5a assessed as effect on cAMP production in RGT cells upto 100 uM. Format: functional, cell-based. In outline: as §1
Chain of Metabotropic glutamate receptor 5 (Homo sapiens) (P41594 21-1212 limits assumed): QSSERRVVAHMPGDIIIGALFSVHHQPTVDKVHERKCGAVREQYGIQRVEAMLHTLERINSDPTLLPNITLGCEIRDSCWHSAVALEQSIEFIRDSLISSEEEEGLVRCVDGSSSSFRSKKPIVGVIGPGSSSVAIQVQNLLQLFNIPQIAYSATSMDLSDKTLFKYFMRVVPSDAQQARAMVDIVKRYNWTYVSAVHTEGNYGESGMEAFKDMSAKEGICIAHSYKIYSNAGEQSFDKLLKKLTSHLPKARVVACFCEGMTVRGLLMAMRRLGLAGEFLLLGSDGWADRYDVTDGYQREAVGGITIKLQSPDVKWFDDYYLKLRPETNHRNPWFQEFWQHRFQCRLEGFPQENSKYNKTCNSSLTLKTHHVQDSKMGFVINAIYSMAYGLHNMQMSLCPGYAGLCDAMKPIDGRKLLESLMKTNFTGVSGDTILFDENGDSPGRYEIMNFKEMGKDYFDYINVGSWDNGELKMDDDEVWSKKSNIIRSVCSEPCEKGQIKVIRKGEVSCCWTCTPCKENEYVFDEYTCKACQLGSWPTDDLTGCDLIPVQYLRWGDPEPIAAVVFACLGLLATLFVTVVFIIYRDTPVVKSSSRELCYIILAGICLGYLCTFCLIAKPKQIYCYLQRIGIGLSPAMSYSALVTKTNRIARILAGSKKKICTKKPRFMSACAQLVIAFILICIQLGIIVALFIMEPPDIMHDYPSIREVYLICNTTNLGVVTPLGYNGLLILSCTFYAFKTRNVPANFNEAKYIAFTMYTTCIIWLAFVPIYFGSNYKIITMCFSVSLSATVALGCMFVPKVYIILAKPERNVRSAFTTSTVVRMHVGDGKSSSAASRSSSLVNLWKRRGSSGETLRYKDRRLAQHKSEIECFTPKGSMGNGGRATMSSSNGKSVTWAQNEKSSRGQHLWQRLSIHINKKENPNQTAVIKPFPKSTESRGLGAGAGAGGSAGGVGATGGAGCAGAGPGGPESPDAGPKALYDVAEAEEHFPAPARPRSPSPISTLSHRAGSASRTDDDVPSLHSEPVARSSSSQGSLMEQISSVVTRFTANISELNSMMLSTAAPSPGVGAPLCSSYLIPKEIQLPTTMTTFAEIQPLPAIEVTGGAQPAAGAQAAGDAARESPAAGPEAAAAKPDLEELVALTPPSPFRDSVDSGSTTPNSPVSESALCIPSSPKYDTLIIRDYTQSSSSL
Assay [4] concerns the target Metabotropic glutamate receptor 4 (Homo sapiens) (UniProt Q14833). As to the kind of experiment: Antagonist activity against human mGluR4a assessed as effect on cAMP production in RGT cells upto 100 uM. Format: functional, cell-based. The gist of the method: as §1
The target of assay [5] is Metabotropic glutamate receptor 8 (Homo sapiens, UniProt O00222). As to the kind of experiment: Agonist activity at human mGluR8 assessed as effect on cAMP production in RGT cells. Format: functional, cell-based. In outline:
(§2)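 cAMP second-messenger responses measured in RGT cells. These are non-neuronal AV12-664 cells coexpressing the glutamate transporter GLAST, to minimize glutamate activity, plus the recombinant human receptor (mGlu2, mGlu3 or mGlu8). Agonist EC50 determined.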

Assay [6] has as its target T1, Metabotropic glutamate receptor 2 (Homo sapiens, UniProt Q14416). As to the kind of experiment: Displacement of [3H]LY341495 from human recombinant mGluR2 in RGT cells. It counts as cell-based. On the technique in general: Loss of bound radioactivity is the signal in a displacement assay; it reports binding, not function.
The target of assay [7] is T2, Metabotropic glutamate receptor 3 (Homo sapiens, UniProt Q14832). The assay is described as follows: Displacement of [3H]LY341495 from human recombinant mGluR3 in RGT cells. Format: cell-based. In outline: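 Radioligand binding on membranes carrying recombinant human mGlu2 or mGlu3, displacing the antagonist [3H]LY341495. Ki was calculated from IC50 by the Cheng-Prusoff equation. Values are the mean of at least three separate experiments.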

For assay [8], the target named is T1, Metabotropic glutamate receptor 2. As to the kind of experiment: Agonist activity at human mGluR2 assessed as effect on cAMP production in RGT cells. It counts as functional, cell-based. The gist of the method: as §2
The target in assay [9] is T2, Metabotropic glutamate receptor 3. As to the kind of experiment: Agonist activity at human mGluR3 assessed as effect on cAMP production in RGT cells. Format: functional, cell-based. In outline:
as §2

Assay [10] addresses Metabotropic glutamate receptor 4 (Homo sapiens) (UniProt Q14833). The assay is described as follows: Agonist activity at human mGluR4a assessed as effect on cAMP production in RGT cells upto 100 uM. It counts as functional, cell-based. In outline: as §1
The target of assay [11] is Metabotropic glutamate receptor 7 (Homo sapiens) (UniProt Q14831). As to the kind of experiment: Agonist activity at human mGluR7a assessed as effect on cAMP production in RGT cells upto 100 uM. Format: functional, cell-based. The gist of the method: as §1
For assay [12], the target named is Metabotropic glutamate receptor 1 (Homo sapiens) (UniProt Q13255). The assay is described as follows: Agonist activity at human mGluR1a assessed as effect on cAMP production in RGT cells upto 100 uM. Format: functional, cell-based. In outline: as §1
Chain of Metabotropic glutamate receptor 1 (Homo sapiens) (Q13255 19-1194 limits assumed): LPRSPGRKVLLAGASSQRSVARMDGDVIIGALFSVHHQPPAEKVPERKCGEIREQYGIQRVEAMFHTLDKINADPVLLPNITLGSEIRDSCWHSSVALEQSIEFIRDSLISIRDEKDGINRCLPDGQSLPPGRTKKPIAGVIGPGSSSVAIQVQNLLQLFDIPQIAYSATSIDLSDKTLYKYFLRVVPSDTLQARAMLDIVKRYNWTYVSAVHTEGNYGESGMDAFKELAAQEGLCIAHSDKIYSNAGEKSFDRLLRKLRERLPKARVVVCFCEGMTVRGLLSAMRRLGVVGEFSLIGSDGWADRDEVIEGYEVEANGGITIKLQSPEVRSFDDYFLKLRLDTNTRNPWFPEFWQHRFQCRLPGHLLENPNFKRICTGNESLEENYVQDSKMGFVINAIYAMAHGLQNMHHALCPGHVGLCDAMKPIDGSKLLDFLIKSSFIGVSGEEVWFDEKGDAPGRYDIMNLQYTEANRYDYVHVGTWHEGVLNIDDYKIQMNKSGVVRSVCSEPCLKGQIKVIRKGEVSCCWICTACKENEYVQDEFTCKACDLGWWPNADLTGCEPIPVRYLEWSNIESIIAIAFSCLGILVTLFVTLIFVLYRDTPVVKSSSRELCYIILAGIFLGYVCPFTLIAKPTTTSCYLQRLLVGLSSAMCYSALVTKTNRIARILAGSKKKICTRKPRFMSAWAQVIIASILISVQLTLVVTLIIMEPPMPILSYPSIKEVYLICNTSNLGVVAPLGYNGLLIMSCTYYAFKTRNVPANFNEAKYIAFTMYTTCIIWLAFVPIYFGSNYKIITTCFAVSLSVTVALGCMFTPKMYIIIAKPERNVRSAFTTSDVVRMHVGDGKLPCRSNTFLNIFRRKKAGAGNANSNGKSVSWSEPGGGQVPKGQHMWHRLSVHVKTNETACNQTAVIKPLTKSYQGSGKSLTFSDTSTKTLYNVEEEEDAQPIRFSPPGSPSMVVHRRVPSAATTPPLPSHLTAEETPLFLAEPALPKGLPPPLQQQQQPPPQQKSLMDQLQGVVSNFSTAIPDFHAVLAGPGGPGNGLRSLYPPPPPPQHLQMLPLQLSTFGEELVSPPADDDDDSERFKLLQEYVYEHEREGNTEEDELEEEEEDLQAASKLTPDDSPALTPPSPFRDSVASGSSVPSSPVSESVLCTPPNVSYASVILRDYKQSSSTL
Assay [13] has as its target Metabotropic glutamate receptor 5 (Homo sapiens) (UniProt P41594). As to the kind of experiment: Agonist activity at human mGluR5a assessed as effect on cAMP production in RGT cells upto 100 uM. Format: functional, cell-based. In outline:
as §1

Assay [14] has as its system Rattus norvegicus. As to the kind of experiment: Impairment of rotarod performance in Sprague-Dawley rat at 3 mg/kg, po after 2 hrs. It counts as functional, organism-based. The arrangement: dose 3 mg/kg. In outline: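 Fasted Sprague-Dawley rats were trained on a rotorod at 4 rpm over four trials. Rats holding on for 60 s were retested 30 min before dosing, then given oral drug or vehicle. They were tested again 2 h later for up to 60 s. Read-out is mean seconds on the rod, n=8 per group.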
In general terms: In the rotarod test animals must keep their balance on a rotating rod.

The source made the active and inactive calls. The calls are words filed in the database; no cut-off is given here.

Chain of Metabotropic glutamate receptor 4 (Homo sapiens) (Q14833 whole entry): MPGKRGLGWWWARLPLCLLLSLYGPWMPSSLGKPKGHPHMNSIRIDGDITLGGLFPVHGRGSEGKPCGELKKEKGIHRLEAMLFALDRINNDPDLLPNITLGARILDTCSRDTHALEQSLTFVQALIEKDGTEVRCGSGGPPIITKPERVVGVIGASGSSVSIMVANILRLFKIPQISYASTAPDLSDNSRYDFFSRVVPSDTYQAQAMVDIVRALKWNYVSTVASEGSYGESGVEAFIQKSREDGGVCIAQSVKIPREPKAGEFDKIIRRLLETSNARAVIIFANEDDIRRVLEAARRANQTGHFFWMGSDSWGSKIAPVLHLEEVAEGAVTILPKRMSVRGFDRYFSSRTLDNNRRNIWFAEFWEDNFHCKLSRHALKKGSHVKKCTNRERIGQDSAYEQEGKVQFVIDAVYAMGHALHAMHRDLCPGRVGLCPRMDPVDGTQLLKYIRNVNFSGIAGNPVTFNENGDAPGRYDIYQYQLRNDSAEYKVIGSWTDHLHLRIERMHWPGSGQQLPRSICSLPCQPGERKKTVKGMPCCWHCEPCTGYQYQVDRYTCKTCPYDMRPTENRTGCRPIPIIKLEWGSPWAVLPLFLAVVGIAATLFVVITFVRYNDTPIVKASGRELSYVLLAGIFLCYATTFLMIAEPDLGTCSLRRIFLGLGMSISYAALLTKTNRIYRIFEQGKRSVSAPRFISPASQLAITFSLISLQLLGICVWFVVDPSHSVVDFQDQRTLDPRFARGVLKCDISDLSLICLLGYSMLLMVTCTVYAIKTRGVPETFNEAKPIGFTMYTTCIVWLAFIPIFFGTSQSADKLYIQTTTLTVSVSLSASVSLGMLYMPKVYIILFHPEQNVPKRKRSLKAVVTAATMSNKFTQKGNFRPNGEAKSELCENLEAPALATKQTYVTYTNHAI
T1 sequence (Q14416 whole entry): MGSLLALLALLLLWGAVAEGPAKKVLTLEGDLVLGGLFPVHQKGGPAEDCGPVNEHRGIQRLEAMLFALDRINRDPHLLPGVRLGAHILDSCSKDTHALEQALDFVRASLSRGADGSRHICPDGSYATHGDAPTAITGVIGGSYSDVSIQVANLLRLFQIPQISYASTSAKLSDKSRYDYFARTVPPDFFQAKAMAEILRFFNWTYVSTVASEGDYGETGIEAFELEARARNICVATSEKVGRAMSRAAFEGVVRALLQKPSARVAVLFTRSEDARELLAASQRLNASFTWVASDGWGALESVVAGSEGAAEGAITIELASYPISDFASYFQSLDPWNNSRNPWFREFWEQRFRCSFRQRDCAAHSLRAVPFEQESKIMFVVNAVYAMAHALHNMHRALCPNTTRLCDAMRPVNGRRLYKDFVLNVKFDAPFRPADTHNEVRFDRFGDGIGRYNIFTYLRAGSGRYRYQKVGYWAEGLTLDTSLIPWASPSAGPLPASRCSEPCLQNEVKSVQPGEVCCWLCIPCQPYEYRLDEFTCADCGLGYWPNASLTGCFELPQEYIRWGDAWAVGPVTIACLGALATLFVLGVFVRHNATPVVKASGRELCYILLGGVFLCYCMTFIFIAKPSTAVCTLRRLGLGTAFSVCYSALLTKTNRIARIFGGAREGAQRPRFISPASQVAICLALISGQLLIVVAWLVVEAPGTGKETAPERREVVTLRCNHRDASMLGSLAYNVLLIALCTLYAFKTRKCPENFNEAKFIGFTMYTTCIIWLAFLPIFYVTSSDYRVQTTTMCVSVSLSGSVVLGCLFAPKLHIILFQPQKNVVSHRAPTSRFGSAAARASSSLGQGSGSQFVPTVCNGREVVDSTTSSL

Consider `N[C@@]1(C(=O)O)C[S+]([O-])[C@H]2[C@H](C(=O)O)[C@H]21` (stereo in doubt; (-)-11), for which the result in [1], in [2], in assay [3] and in assay [4] was inactive.
Broadly, the EC50 is the concentration giving half of the maximal effect. By Ki is commonly meant a dissociation constant, usually derived from enzyme kinetics or from competition with a known ligand. For the compound `N[C@@]1(C(=O)O)C[S+]([O-])[C@H]2[C@H](C(=O)O)[C@H]21` (stereo in doubt; (-)-10), the figures for the EC50 in assay [5], in assay [8] and in assay [9] were greater than 100000 nM, 18.1 nM and 210 nM, respectively. Besides, the Ki in assay [6] worked out at 508 nM; in [7] it was 447 nM.
For the compound `N[C@@]1(C(=O)O)CO[C@H]2[C@H](C(=O)O)[C@H]21`, the outcome in assay [10], in assay [11], in assay [1], in [2], in [12] and in assay [13] was inactive. The result in assay [3] and in assay [4] was inactive.
`N[C@@]1(C(=O)O)CS[C@H]2[C@H](C(=O)O)[C@H]21`: the outcome in assay [10], in assay [11], in assay [1], in assay [2], in assay [12] and in assay [13] was inactive. For the same compound, the result in [3] and in assay [4] was inactive.
As to `N[C@@]1(C(=O)O)C[S+]([O-])[C@H]2[C@H](C(=O)O)[C@H]21` (stereo in doubt; (+)-11), the outcome in [10], in [11], in assay [1], in [2], in assay [12] and in [13] was inactive. In addition, the outcome in [3] and in assay [4] was inactive. Moreover, the outcome in assay [14] was Active.

(Values after ChEMBL document CHEMBL1139833, “Synthesis and metabotropic glutamate receptor activity of S-oxidized variants of (-)-4-amino-2-thiabicyclo-[3.1.0]hexane-4,6-dicarboxylate: identification of potent, selective, and orally bioavailable agonists for mGlu2/3 receptors” (J Med Chem, 2007).)
